Usually Ki stands for a dissociation constant, usually derived from enzyme kinetics or from competition with a known ligand.

Calls of active or inactive are those of the source. No cut-off for these calls is given here.

The text below walks through data of ChEMBL document CHEMBL4007410, “Fluorinated Chaperone-β-Cyclodextrin Formulations for β-Glucocerebrosidase Activity Enhancement in Neuronopathic Gaucher Disease” (J Med Chem, 2017).

The nature of test [1]: Competitive inhibition of bovine liver beta-glucosidase assessed as formation of 4-methylumbelliferone from 4-methylumbelliferyl […] in presence of beta-cyclodextrin by Lineweaver-Burk Plot analysis. Also noted: species or system Bos taurus.
The species entered for the next test is Homo sapiens. The test is described as follows: Inhibition of human lysosomal beta-hexosaminidase assessed as formation of 4-methylumbelliferone from 4-methylumbelliferyl N-acetyl-beta-D-glucosaminide up to 200 uM by luminescence spectrophotometry. Summed up:
(§1)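 Cells were scraped into ice-cold water (10⁶ cells/mL), sonicated and centrifuged, and protein was quantified. Lysate in 0.1% Triton X-100 was incubated at 37 °C with the matching 4-MU-conjugated glycoside in 0.1 M citrate, pH 4.5, with increasing chaperone or βCD-complex concentrations up to 200 μM. Reactions were stopped with glycine-NaOH, pH 10.7, and read at ex 340/em 460 nm.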

Test [2] has as its target T1, Beta-mannosidase (Homo sapiens) (UniProt O00462).
T1 sequence (whole entry): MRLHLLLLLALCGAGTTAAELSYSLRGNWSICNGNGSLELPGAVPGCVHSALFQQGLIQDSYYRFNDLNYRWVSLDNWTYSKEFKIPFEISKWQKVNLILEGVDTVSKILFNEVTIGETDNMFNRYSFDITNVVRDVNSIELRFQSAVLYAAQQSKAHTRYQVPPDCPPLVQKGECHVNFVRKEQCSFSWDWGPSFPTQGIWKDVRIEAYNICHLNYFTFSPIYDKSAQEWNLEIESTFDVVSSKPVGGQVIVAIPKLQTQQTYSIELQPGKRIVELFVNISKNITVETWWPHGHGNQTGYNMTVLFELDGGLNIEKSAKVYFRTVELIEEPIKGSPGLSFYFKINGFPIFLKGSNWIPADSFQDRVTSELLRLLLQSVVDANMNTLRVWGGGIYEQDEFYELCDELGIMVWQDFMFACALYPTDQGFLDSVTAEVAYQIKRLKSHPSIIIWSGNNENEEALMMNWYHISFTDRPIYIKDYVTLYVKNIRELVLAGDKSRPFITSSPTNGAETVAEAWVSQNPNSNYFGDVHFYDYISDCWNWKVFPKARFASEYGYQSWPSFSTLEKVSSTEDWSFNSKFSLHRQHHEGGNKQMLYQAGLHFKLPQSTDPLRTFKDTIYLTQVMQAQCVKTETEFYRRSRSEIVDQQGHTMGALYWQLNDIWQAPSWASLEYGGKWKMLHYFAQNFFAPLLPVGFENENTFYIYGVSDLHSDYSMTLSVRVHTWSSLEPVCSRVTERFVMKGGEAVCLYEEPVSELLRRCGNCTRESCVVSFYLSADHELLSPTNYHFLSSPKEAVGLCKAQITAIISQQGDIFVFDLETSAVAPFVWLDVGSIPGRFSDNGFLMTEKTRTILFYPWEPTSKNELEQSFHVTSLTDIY
Description: Inhibition of human lysosomal beta-mannosidase assessed as formation of 4-methylumbelliferone from 4-methylumbelliferyl alpha-D-glucopyranoside up to 200 uM by luminescence spectrophotometry. Summed up: as §1

Test [3] is described as follows: Critical micellar concentration of the compound measured after 1 hr by pyrene fluorescence excitation spectral analysis. Summed up: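 Pyrene fluorescence method: pyrene at 0.6 μM final in water, iminosugar from 1180 to 4.3·10⁻³ μM, equilibrated 1 h at 37 °C. Emission was read at 375 nm. The I339/I335 excitation intensity ratio tracked the band shift, giving the CMC.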

Test [4] deals with T2, Lysosomal acid glucosylceramidase (Homo sapiens, UniProt P04062).
T2 sequence (P04062 whole entry): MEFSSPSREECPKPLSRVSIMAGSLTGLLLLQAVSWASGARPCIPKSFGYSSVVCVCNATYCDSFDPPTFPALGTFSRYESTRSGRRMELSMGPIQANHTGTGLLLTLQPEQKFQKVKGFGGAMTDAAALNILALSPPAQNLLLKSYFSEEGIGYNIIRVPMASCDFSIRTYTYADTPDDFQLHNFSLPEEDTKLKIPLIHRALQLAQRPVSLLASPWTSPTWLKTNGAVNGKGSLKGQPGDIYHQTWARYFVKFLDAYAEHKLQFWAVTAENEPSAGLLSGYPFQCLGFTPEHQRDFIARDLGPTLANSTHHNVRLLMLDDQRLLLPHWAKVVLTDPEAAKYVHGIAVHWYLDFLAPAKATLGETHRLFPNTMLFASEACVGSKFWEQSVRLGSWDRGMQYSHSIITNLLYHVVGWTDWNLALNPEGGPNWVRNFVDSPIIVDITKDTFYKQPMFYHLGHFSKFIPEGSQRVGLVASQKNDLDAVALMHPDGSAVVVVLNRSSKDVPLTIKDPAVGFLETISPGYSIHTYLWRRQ
The test is described as follows: Inhibition of human GCase assessed as formation of 4-methylumbelliferone from […] at pH 7 by luminescence spectrophotometry.

In test [5] the target is T3, Beta-galactosidase (Homo sapiens) (UniProt P16278).
T3 sequence (whole entry): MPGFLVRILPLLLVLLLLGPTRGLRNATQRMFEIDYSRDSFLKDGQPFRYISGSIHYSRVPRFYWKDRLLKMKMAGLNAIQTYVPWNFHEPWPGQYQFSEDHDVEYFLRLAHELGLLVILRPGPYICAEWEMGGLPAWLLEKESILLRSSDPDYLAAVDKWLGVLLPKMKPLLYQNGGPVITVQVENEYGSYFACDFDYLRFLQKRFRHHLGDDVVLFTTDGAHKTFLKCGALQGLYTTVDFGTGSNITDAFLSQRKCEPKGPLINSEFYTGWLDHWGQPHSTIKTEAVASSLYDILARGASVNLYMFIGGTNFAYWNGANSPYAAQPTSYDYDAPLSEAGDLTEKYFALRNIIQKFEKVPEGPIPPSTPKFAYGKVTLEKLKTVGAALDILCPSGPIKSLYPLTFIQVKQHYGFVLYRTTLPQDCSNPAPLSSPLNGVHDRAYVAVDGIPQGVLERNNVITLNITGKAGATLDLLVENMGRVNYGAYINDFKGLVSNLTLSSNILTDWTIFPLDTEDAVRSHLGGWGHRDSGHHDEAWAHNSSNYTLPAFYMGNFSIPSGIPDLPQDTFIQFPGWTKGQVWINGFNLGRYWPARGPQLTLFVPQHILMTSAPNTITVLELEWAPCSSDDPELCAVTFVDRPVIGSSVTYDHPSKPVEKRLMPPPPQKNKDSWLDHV
The test is described as follows: Inhibition of human lysosomal beta-galactosidase assessed as formation of 4-methylumbelliferone from 4-methylumbelliferyl beta-D-galactopyranoside up to 200 uM by luminescence spectrophotometry. Summed up:
as §1

With `O=C(CCC(F)(F)C(F)(F)C(F)(F)C(F)(F)F)NCCCCNC(=S)N1[C@@H]2CO[C@H]1[C@H](O)[C@@H](O)[C@@H]2O`, the results for the Ki in test [1] and in test [4] were 1.3 µM and 35 µM, respectively. The inhibition entry (in the test filed under Homo sapiens; in test [2]; in test [5]) was “inactive” throughout. Moreover, the CMC in test [3] stood at 393 µM.
On to `O=C(CCC(F)(F)C(F)(F)C(F)(F)C(F)(F)F)NCCCCCCCCCNC(=S)N1[C@@H]2CO[C@H]1[C@H](O)[C@@H](O)[C@@H]2O`, for which the Ki in test [1] came out at 0.26 µM; in test [4], 9.3 µM. For the same compound, the inhibition entry (in the test listed under Homo sapiens; in test [2]; in test [5]) was “inactive” throughout. Besides, the CMC in test [3] was determined as 37.5 µM.
For `O=C(CCC(F)(F)C(F)(F)C(F)(F)C(F)(F)C(F)(F)C(F)(F)F)NCCCCCCCCCNC(=S)N1[C@@H]2CO[C@H]1[C@H](O)[C@@H](O)[C@@H]2O`, the Ki in test [1] is 2.5 µM; in test [4], 4.1 µM. Besides, the inhibition result (in the test filed under Homo sapiens; in test [2]; in test [5]) was “inactive” each time. In addition, the CMC in test [3] stood at 15 µM.
Consider `O=C(CCC(F)(F)C(F)(F)C(F)(F)C(F)(F)C(F)(F)C(F)(F)F)NCCCCNC(=S)N1[C@@H]2CO[C@H]1[C@H](O)[C@@H](O)[C@@H]2O`, for which the inhibition constant (Ki) in test [1] came out at 0.13 µM; in test [4], 11.9 µM. Further, the inhibition entry (in the test filed under Homo sapiens; in test [2]; in test [5]) was “inactive” throughout. This compound also had a CMC in test [3] of 31.6 µM.
